The text below walks through data of ChEMBL document CHEMBL1821705 (J Med Chem, 2011).

Structures are written as SMILES.

In data set [1] the test system is KARPAS-299. Put plainly: cells. To be noted: Homo sapiens, KARPAS-299, 96 h.
For data set [2], the target named is ALK tyrosine kinase receptor (Homo sapiens, UniProt Q9UM73).
Data set [3] has as its target Vascular endothelial growth factor receptor 2 (Homo sapiens, UniProt P35968). Nature of the data set: Inhibition of KDR activity by TR-FRET assay. A general note: In TR-FRET formats the signal depends on donor and acceptor labels being close together.
A short description of data set [4]: Clearance in human liver microsome at 1 uM after 30 mins by LC/MS analysis in the presence of NADPH. The class given is ADME. To be noted: liver microsomes. In short, it runs like this:
(§1)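 Compound at 1 μM incubated with human or mouse liver microsomes (0.5 mg protein/mL) in 50 mM phosphate buffer pH 7.4 with 1 mM NADPH, 37 °C, 30 min. Stopped with acetonitrile, centrifuged. Remaining compound in the supernatant quantified by LC/MS.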
(In general: Microsomes from liver hold many membrane-bound enzymes, among them those of drug oxidation.)

Data set [5] concerns the target Mast/stem cell growth factor receptor Kit (Homo sapiens, UniProt P10721). Nature of the data set: Inhibition of KIT activity by TR-FRET assay.
A short description of data set [6]: Clearance in mouse liver microsome at 1 uM after 30 mins by LC/MS analysis in the presence of NADPH. The class given is ADME. Conditions: liver microsomes. In short, it runs like this:
as §1

Data set [7] has as its target Hepatocyte growth factor receptor (Homo sapiens, UniProt P08581). Nature of the data set: Inhibition of MET activity by TR-FRET assay.
Data set [8] has as its target Protein kinase C alpha type (Homo sapiens, UniProt P17252). Nature of the data set: Inhibition of PKCA activity by fluorescence polarization assay.
Data set [9] has as its target RAC-alpha serine/threonine-protein kinase (Homo sapiens, UniProt P31749). Nature of the data set: Inhibition of AKT1 activity by fluorescence polarization assay.
The nature of data set [10]: Oral bioavailability in cynomolgus monkey at 0.5 mg/kg. Conditions: in vivo. Type of data set: ADME, organism-based, Macaca fascicularis. In short, it runs like this: (§2)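 Fasted cynomolgus monkeys, n = 2 per route, given 0.5 mg/kg po or iv in 20% EtOH, 10% Cremophor EL, 15% PEG400, 15% HPCD, 0.02 mol/L HCl in water. Heparinized blood taken at 0.08–48 h (iv) or 0.50–48 h (po). Plasma stored at −80 °C, analyzed by LC-MS/MS. Parameters from noncompartmental analysis.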

For data set [11], the system named is KARPAS-299. Put plainly: Antitumor activity against human KARPAS299 xenografted in po dosed SCID mouse assessed as decrease in tumor volume. Type of data set: functional, organism-based. A digest of the protocol:
(§3)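 KARPAS-299 grown as sc tumors in SCID mice. Dosing started when tumors reached about 200 mm³, with four mice per group randomized. Vehicle or compound given by oral sonde once daily for 11 days; vehicle 10% DMSO, 10% Cremophor EL, 15% PEG400, 15% HPCD. Tumor volume taken as (L × W²)/2, measured twice weekly. TGI = [1 − (T − T₀)/(C − C₀)] × 100.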

In data set [12] the target is T1, Protein kinase C beta type (Homo sapiens, UniProt P05771). Put plainly: Inhibition of PKCb1 activity by fluorescence polarization assay.
T1 sequence (P05771 whole entry): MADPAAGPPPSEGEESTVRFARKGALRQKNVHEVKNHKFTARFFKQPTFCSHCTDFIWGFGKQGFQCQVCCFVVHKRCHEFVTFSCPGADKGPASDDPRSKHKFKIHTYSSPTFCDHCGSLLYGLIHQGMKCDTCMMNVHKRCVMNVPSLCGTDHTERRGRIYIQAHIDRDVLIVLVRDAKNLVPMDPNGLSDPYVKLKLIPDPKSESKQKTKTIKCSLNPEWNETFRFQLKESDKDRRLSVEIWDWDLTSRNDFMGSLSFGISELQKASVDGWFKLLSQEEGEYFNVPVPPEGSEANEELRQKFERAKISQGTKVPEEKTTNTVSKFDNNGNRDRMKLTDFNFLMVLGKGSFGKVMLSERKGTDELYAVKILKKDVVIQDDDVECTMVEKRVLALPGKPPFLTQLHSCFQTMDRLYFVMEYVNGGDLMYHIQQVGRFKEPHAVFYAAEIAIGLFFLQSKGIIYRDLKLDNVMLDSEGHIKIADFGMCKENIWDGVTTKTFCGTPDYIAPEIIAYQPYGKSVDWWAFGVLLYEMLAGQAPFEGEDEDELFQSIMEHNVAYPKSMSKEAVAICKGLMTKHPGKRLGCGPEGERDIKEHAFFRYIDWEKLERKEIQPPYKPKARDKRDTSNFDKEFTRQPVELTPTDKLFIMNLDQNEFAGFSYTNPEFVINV
Another data set concerns the target Insulin receptor (Homo sapiens, UniProt P06213). Nature of the data set: Inhibition of INSR activity by TR-FRET assay.
Data set [13] can be described thus: Cmax in cynomolgus monkey at 0.5 mg/kg, po. Type of data set: ADME, organism-based, Macaca fascicularis. Further details: dose 0.5 mg/kg, route oral. Conditions: in vivo. A digest of the protocol: as §2
Data set [14] in a line: Half-life in cynomolgus monkey at 0.5 mg/kg, iv. The class given is ADME, organism-based, Macaca fascicularis. Further details: dose 0.5 mg/kg, route intravenous. Conditions: in vivo. In short, it runs like this: as §2
The nature of data set [15]: Total clearance in cynomolgus monkey at 0.5 mg/kg, iv. Type of data set: ADME, organism-based, Macaca fascicularis. Set-up: dose 0.5 mg/kg, route intravenous. To be noted: in vivo. A digest of the protocol: as §2
Data set [16] addresses RAF proto-oncogene serine/threonine-protein kinase (Homo sapiens, UniProt P04049). Put plainly: Inhibition of Raf-1 activity assessed as MEK1/2 phosphorylation. A digest of the protocol:
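Raf-1 activity read as phosphorylation of MEK1/2, detected with europium-labelled anti-phospho-MEK1/2 (Ser217/221) antibody.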

Data set [17] concerns KARPAS-299. Put plainly: Antitumor activity against human KARPAS299 xenografted in SCID mouse assessed as tumor growth inhibition at 6 mg/kg, po administered for 11 days after 8 days of tumor implantation. Type of data set: functional. Conditions: read-out: TGI. A digest of the protocol:
as §3

Data set [18] concerns the target Receptor tyrosine-protein kinase erbB-2 (Homo sapiens, UniProt P04626). Nature of the data set: Inhibition of HER2 activity by TR-FRET assay.
For data set [19], the target named is Tyrosine-protein kinase ABL1 (Homo sapiens, UniProt P00519). Put plainly: Inhibition of ABL activity by TR-FRET assay.
Data set [20] is described as follows: Volume of distribution at steady state in cynomolgus monkey at 0.5 mg/kg, iv. Type of data set: ADME, organism-based, Macaca fascicularis. Further details: dose 0.5 mg/kg, route intravenous. To be noted: in vivo, read-out: Vdss. A digest of the protocol:
as §2

Data set [21] deals with Fibroblast growth factor receptor 2 (Homo sapiens, UniProt P21802). Nature of the data set: Inhibition of FGFR2 activity by TR-FRET assay.
Data set [22] deals with T1, Protein kinase C beta type. Put plainly: Inhibition of PKCb2 activity by fluorescence polarization assay. (In general: Polarisation of emitted light reports the rotation of a fluorescent probe.)
In data set [23] the test system is KARPAS-299. Put plainly: Antitumor activity against human KARPAS299 xenografted in SCID mouse assessed as tumor growth inhibition at 20 mg/kg, po administered for 11 days after 8 days of tumor implantation. Type of data set: functional. Conditions: read-out: TGI. In short, it runs like this: as §3
The target of data set [24] is Insulin-like growth factor 1 receptor (Homo sapiens, UniProt P08069). Put plainly: Inhibition of IGF1R activity by TR-FRET assay.
A short description of data set [25]: AUC in cynomolgus monkey at 0.5 mg/kg, po. Type of data set: ADME, organism-based, Macaca fascicularis. Set-up: dose 0.5 mg/kg, route oral. To be noted: plasma. In short, it runs like this:
as §2

A short description of data set [26]: Half-life in cynomolgus monkey at 0.5 mg/kg, po. Conditions: in vivo. Set-up: dose 0.5 mg/kg, route oral. Type of data set: ADME, organism-based, Macaca fascicularis. In short, it runs like this:
as §2

Data set [27] addresses Proto-oncogene tyrosine-protein kinase Src (Homo sapiens, UniProt P12931). Nature of the data set: Inhibition of SRC activity by TR-FRET assay.
In a further data set the target is T2, Aurora kinase A (Homo sapiens, UniProt O14965).
T2 sequence (O14965 whole entry): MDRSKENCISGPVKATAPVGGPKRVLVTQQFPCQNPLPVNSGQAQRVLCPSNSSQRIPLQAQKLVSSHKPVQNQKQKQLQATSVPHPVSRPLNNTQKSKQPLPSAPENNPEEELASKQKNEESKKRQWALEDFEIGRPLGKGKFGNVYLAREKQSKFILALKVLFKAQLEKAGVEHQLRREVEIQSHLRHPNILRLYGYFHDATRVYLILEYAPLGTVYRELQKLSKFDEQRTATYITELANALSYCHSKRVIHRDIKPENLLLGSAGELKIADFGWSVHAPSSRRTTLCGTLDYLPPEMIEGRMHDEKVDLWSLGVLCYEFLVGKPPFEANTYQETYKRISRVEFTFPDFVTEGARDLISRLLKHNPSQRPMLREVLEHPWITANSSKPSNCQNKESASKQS
Put plainly: Inhibition of Aurora-A activity by fluorescence polarization assay.

Data set [28] concerns KARPAS-299. Nature of the data set: Antitumor activity against human KARPAS299 xenografted in SCID mouse assessed as tumor growth inhibition at 2 mg/kg, po administered for 11 days after 8 days of tumor implantation. Type of data set: functional. To be noted: read-out: TGI. A digest of the protocol: as §3

Sequence of Vascular endothelial growth factor receptor 2 (P35968 whole entry): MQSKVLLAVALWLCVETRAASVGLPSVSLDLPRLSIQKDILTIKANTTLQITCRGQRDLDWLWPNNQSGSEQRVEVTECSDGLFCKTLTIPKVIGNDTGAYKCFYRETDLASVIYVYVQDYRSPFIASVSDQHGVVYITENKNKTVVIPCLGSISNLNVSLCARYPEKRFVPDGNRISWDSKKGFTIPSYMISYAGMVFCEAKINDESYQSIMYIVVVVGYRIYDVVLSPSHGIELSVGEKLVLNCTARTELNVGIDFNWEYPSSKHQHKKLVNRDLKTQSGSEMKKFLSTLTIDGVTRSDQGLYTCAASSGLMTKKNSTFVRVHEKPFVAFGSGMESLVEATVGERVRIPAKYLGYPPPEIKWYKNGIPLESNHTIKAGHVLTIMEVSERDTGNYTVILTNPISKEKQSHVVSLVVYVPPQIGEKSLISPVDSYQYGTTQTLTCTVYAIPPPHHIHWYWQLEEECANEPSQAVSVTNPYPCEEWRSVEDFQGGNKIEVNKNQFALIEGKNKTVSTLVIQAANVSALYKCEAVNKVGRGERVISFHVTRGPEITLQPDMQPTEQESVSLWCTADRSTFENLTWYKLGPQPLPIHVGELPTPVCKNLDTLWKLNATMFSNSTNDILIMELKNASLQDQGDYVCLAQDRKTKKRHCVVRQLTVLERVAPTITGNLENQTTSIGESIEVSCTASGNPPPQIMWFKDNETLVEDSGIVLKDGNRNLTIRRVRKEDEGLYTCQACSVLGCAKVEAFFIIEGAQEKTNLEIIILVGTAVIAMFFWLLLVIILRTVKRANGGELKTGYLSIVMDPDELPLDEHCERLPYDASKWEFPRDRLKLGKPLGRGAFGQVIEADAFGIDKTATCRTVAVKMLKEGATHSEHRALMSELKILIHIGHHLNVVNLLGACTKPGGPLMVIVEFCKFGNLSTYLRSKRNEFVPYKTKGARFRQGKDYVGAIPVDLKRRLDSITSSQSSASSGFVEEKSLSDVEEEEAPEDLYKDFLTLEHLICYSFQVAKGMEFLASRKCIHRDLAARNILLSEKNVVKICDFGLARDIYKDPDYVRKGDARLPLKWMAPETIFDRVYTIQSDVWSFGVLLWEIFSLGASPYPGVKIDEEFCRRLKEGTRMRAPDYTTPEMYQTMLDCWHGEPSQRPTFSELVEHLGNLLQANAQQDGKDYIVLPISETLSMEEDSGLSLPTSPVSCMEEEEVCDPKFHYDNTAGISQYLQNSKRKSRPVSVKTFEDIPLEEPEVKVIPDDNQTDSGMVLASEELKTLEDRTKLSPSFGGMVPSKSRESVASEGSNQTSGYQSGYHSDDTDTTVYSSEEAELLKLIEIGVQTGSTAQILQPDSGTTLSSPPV
Sequence of Hepatocyte growth factor receptor (P08581 whole entry): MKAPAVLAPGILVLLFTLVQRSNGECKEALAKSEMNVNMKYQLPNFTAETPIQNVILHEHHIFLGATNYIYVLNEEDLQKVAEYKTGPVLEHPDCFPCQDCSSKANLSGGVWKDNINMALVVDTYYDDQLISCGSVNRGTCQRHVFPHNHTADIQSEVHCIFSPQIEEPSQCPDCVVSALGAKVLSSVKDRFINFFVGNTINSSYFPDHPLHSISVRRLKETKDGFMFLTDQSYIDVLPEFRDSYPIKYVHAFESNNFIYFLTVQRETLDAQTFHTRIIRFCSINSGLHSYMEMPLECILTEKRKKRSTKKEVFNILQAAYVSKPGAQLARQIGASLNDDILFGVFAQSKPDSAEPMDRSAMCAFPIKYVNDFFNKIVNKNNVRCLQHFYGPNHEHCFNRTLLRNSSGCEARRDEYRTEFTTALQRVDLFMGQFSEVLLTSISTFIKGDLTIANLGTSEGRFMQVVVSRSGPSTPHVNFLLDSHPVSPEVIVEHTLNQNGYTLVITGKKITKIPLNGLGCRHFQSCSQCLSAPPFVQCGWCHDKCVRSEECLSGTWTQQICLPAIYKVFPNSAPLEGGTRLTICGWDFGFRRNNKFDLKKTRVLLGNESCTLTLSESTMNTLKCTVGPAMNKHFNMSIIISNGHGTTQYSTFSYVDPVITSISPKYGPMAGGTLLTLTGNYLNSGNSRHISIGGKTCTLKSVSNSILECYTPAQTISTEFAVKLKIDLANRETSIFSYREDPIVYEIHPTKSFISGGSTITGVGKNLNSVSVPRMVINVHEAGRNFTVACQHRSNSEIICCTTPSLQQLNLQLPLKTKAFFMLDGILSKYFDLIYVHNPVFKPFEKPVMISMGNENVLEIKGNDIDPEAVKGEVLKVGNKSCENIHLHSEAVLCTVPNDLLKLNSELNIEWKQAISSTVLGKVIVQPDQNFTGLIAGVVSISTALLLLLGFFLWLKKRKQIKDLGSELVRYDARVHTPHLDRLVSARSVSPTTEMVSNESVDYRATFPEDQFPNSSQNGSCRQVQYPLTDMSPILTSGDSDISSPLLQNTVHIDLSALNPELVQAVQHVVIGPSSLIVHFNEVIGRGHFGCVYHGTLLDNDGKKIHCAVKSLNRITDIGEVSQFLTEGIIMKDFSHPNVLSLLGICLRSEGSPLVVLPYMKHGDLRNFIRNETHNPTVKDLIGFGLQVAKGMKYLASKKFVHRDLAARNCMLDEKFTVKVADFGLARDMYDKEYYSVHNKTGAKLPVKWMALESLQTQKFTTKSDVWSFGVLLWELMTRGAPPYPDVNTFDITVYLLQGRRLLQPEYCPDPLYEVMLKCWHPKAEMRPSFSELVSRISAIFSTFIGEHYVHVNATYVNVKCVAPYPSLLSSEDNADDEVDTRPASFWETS
Sequence of Mast/stem cell growth factor receptor Kit (P10721 whole entry): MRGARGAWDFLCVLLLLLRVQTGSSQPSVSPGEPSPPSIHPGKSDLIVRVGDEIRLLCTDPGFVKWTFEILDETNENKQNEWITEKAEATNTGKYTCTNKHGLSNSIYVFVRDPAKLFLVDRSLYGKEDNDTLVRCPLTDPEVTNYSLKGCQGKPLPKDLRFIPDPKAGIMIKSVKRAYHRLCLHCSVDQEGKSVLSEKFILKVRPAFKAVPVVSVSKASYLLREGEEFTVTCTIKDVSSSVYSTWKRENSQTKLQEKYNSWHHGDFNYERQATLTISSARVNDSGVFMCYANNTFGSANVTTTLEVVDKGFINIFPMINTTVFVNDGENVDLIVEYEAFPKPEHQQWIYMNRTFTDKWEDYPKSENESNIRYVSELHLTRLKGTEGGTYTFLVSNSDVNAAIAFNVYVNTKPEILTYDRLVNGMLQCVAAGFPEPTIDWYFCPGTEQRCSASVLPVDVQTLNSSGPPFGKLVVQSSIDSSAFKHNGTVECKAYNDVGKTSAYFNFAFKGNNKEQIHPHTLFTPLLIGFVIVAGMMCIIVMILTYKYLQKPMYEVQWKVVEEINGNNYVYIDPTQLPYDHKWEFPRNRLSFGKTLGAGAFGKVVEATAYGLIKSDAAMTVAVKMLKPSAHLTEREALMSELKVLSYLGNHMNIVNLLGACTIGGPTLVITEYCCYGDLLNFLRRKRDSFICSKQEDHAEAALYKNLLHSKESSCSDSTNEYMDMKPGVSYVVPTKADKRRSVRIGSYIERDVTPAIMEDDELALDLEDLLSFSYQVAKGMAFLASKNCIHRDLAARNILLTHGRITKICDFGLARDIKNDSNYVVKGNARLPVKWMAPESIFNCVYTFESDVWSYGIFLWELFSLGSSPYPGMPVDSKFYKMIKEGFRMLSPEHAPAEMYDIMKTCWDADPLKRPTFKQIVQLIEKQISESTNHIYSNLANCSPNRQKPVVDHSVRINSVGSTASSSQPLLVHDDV
Sequence of RAF proto-oncogene serine/threonine-protein kinase (P04049 whole entry): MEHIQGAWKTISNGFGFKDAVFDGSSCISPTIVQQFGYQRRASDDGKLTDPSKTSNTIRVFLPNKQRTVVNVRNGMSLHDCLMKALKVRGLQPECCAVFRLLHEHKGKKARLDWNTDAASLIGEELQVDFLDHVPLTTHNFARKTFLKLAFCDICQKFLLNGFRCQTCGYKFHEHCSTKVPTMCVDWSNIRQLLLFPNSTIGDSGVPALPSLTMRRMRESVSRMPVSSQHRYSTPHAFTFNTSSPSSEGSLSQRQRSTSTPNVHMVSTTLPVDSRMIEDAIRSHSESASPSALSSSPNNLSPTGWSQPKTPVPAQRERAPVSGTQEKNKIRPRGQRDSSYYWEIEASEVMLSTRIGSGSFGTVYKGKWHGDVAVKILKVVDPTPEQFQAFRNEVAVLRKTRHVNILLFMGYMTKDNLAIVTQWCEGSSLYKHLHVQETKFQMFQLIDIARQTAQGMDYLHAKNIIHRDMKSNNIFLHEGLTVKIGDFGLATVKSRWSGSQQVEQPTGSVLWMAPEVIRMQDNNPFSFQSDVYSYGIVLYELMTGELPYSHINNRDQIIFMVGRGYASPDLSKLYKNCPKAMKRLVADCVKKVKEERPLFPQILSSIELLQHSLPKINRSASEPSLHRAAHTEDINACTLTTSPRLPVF

For the compound `CC(C)c1cc2c(cc1N1CCN(C3COC3)CC1)C(C)(C)c1[nH]c3cc(C#N)ccc3c1C2=O`, the IC50 (as a rule, the concentration that gives 50% inhibition) was 118 nM with KARPAS-299 [1]; 66.4 nM in [2]; more than 5000 nM in data set [3]; more than 5000 nM in data set [5]; more than 5000 nM in [7]. Besides, the results for the microsomal CLint at 1 µM in data set [4] and in data set [6] were 17.4 µL/min/mg and 4.1 µL/min/mg, respectively.
With `CC1(C)c2cc(N3CCN(C4COC4)CC3)c(CCC3CCCC3)cc2C(=O)c2c1[nH]c1cc(C#N)ccc21`, the IC50 was 544 nM in the data set on KARPAS-299 [1], more than 5000 nM in [3], more than 5000 nM in data set [5] and more than 5000 nM in [7]. Besides, the values for the microsomal CLint at 1 µM in data set [4] and in data set [6] were 17.8 µL/min/mg and 44.7 µL/min/mg, respectively.
Regarding `CCCc1cc2c(cc1N1CCN(C3COC3)CC1)C(C)(C)c1[nH]c3cc(C#N)ccc3c1C2=O`, the IC50 was 25.3 nM with KARPAS-299 [1]; 15.1 nM in data set [2]; more than 5000 nM in data set [3]; more than 5000 nM in [5]; more than 5000 nM in data set [7]. In addition, the results for the microsomal CLint at 1 µM in [4] and in data set [6] were 19.4 µL/min/mg and 4.7 µL/min/mg, respectively.
In the case of `C#Cc1cc2c(cc1N1CCN(C3COC3)CC1)C(C)(C)c1[nH]c3cc(C#N)ccc3c1C2=O`, the IC50 is 2.7 nM in [2], 455 nM in [3], 2420 nM in [5] and more than 5000 nM in [7]. The figures for the microsomal CLint at 1 µM in data set [4] and in [6] were 18.9 µL/min/mg and 2.1 µL/min/mg, respectively.
For `CCc1cc2c(cc1N1CCN(C3COC3)CC1)C(C)(C)c1[nH]c3cc(C#N)ccc3c1C2=O`, the IC50 in [8] was more than 50000 nM; in [9] it was more than 50000 nM; with KARPAS-299 [1], 12.8 nM; in data set [12] it was more than 50000 nM; at Insulin receptor, 460 nM; in data set [3], more than 5000 nM. For the same compound, the IC50 in data set [16] is more than 50000 nM; in [5] it was more than 5000 nM; in data set [18], more than 50000 nM; in data set [19] it was more than 50000 nM; in [21], more than 50000 nM; in data set [22] it was more than 50000 nM. In addition, the IC50 in [24] is more than 50000 nM; in data set [27], more than 50000 nM; at Aurora kinase A it was more than 50000 nM; in data set [7], more than 5000 nM. Also, the bioavailability – broadly, dose-corrected exposure relative to a reference, in per cent – in data set [10] worked out at 28.2%. In the data set with KARPAS-299 [11], the Activity result was “Dose-dependent effect”. In data set [13], the Cmax – broadly, the maximum level reached in the sampled fluid or tissue – worked out at 327 ng/mL. The half-life (usually the time needed for the level to fall by half in the phase considered) in data set [14] was 5.3 h; in [26], 6.25 h. In addition, the clearance (usually the rate of elimination divided by the concentration) in data set [15] is 0.73 mL/min/kg. Moreover, the microsomal CLint (commonly the capacity of the preparation to metabolise the compound, expressed as a volume cleared per time) at 1 µM in data set [4] stood at 17 µL/min/mg; in [6], 4.5 µL/min/mg. Moreover, the inhibition in vivo at 6 mg/kg in the data set on KARPAS-299 [17] is 103%. Further, in data set [20], the Vd is 0.296 L/kg. Moreover, in the data set with KARPAS-299 [23], the inhibition in vivo at 20 mg/kg stood at 119%. For the same compound, the area under the curve (AUC) (as a rule, the area under the concentration-time curve, a measure of exposure) in data set [25] was found to be 3270 ng·h/mL. For the same compound, the inhibition in vivo at 2 mg/kg in the data set on KARPAS-299 [28] was 49%.
Regarding `CC1(C)c2cc(N3CCN(C4COC4)CC3)ccc2C(=O)c2c1[nH]c1cc(C#N)ccc21`, the IC50 in data set [3] is 137 nM; in data set [5] it was 83.9 nM; in data set [7] it was more than 5000 nM.
For `Cc1cc2c(cc1N1CCN(C3COC3)CC1)C(C)(C)c1[nH]c3cc(C#N)ccc3c1C2=O`, the IC50 in the data set with KARPAS-299 [1] is 14.8 nM; in [2], 10.6 nM; in [3], 60.8 nM; in data set [5], 49.8 nM; in data set [7], more than 5000 nM. The intrinsic metabolic clearance (microsomal CLint) at 1 µM in data set [4] is 22.6 µL/min/mg; in data set [6], 7 µL/min/mg.
